Compound activity (PubChem BioAssay)
Shown are actives, neighbours in structure and some others; about 5.5% of the full set was active somewhere.
Cl transport mod – KCC2 cotransporter modulators, thallium flux, primary screen, cell-based, HEK293 KCC2, FluoZin-2 fluorescence, MLSMR | B-score of Tl+ flux slope (higher = more flux/activation; lower = inhibition) at 10 µM | KCC2 cells, thallium flux FluoZin-2 fluorescence | Solute carrier family 12 member 5 (Homo sapiens), Q9H2X9 | hit rate 2.2% among 190,000;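 active = thallium flux slope and its plate-corrected score both differing from the plate sample mean at a set confidence after two filtering rounds, in either direction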;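 note: slope of fluorescence scaled to starting intensity during 10 to 20 s after thallium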
Target sequence (Q9H2X9 whole entry, looked up): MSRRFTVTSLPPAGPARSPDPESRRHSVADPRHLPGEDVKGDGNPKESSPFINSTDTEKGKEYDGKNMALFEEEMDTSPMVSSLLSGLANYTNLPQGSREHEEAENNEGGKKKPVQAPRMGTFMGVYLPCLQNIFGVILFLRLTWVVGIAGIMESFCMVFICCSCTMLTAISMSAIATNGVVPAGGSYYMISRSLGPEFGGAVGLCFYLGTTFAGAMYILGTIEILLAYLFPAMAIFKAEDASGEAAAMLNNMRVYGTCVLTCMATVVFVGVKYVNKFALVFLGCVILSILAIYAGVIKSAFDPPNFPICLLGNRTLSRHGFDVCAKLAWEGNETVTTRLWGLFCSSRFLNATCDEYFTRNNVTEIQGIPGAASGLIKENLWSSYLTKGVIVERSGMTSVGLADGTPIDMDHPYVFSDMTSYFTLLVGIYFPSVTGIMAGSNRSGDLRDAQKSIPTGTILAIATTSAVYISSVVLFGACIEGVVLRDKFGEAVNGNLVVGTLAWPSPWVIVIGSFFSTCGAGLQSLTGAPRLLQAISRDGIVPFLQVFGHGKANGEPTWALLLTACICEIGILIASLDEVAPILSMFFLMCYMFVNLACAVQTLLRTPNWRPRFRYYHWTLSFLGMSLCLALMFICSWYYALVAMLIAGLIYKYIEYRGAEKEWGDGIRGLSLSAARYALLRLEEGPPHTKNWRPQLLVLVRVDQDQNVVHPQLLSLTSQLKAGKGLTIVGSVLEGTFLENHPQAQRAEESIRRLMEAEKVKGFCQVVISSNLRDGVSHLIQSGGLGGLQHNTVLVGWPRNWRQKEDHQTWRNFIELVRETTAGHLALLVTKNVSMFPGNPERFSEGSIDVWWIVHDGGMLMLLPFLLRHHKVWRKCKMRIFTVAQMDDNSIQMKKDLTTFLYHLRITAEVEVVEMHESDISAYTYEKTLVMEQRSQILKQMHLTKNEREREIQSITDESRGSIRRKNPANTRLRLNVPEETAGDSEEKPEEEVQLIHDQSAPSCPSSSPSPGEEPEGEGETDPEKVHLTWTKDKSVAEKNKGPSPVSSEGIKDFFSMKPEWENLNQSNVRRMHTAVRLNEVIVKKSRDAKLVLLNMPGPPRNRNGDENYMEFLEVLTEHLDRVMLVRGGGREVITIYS
Yeast lifespan up – compounds extending yeast replicative lifespan, primary screen, S. cerevisiae, OD615; S. cerevisiae growth with nicotinamide; deaD strain in restrictive glucose medium; inhibition of the nicotinamide effect, % at 10 µM; hit rate 0.68% among 130,000; AID 775, 2007;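 active = inhibition above a set limit, placed 3 SD over the median of all compounds, cut at about 26% in these data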;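 note: 0% = nicotinamide-treated wells and 100% = cells grown without nicotinamide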
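assay system = DeaD-strain S. cerevisiae | measured by = absorbance at 615 nm | probe or stimulus = nicotinamide 1.5 mM | buffer or medium = CSMM-D glucose medium, restrictive | times = 48 h at 30 °C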
BB579 growth dn – growth inhibitors of yeast BB579 in restrictive medium, primary screen, yeast lifespan-shortening project, S. cerevisiae | inhibition, % at 10 µM | AID 804, 2007 | hit rate 0.51% among 140,000 | OD615, 48 h;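 active = inhibition above a set limit, 3 SD over the mean compound inhibition, cut at about 44% in these data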
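Material: Saccharomyces cerevisiae DeaD strain BB579, replicative lifespan model yeast; buffer or medium: CSMM-D restrictive synthetic medium containing dextrose (glucose); compound: 10 µM single dose, DMSO 0.25%; timing: 48 h compound exposure at 30 °C after 4 h preincubation; signal: turbidity as optical density at 615 nm; benchmarks: positive control amphotericin B 10 µg/mL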
RAM network inh – inhibitors of the yeast RAM network, primary screen, dse1pr::URA3 reporter, 5-FOA selection; S. cerevisiae dse1pr::URA3 reporter, 5-FOA growth OD615, 2 d; analog-sensitive cbk1-as2 kinase mutant strain; inhibition, % at 50 µM; hit rate 1.8% among 190,000; AID 868, 2007;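 active = inhibition above a set limit, 3 SD over mean compound inhibition, cut at about 8.4% in these data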;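 note: 0% = DMSO-only wells with no growth and 100% = 10 µM 1-NA-PP1 full growth; inhibition rescues growth on 5-FOA so higher OD means more RAM inhibition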
WT yeast gro inh – growth inhibition of WT strain, primary screen, mitochondrial fusion inhibitor project, WT and mutant strains, chemical genetic; mitochondrial fusion phenotypic screen; inhibition, % at 10 µM; hit rate 2.1% among 190,000; in the data active = inhibition above about 58%; tested in S. cerevisiae
Active calls of the source: *.

How did CCCC(=O)NC(=S)Nc1ccc(C(C)=O)cc1 do in these assays?
Cl transport mod: -0.044; Yeast lifespan up: -6; BB579 growth dn: -45; RAM network inh: 1; WT yeast gro inh: 3

How did Cc1nc(NC(=O)COC(=O)CCS(=O)(=O)c2ccccc2Cl)c(Cl)cc1Cl do in these assays?
Cl transport mod: 0.28; Yeast lifespan up: -12; BB579 growth dn: -23; RAM network inh: 2; WT yeast gro inh: 61*

How did Cc1ccc(OCCNC(=O)c2cc(C(=O)NCCOc3ccc(C)cc3)cc([N+](=O)[O-])c2)cc1 do in these assays?
Cl transport mod: 1.5; Yeast lifespan up: 6; BB579 growth dn: -64; RAM network inh: 8.9*; WT yeast gro inh: 22

Results for Cc1ccc(CNC(=O)c2oc3ccc(S(=O)(=O)N4CCC5(CC4)OCCO5)cc3c2C)cc1 ?
Cl transport mod: -0.51; Yeast lifespan up: -4; BB579 growth dn: -58; RAM network inh: 5; WT yeast gro inh: 5

What do the screens show for `O=C(COC(=O)C(Cc1ccccc1)NC(=O)c1ccc(Cl)cc1)c1ccc(Cl)cc1` (configuration not stated)?
Cl transport mod: -0.72; Yeast lifespan up: 3; BB579 growth dn: -17; RAM network inh: 9.1*; WT yeast gro inh: 10

How did COc1ccccc1C(=O)N(NC(=O)Oc1ccccc1)C(C)(C)C do in these assays?
Cl transport mod: -0.68; Yeast lifespan up: 3; BB579 growth dn: -30; RAM network inh: 0; WT yeast gro inh: -10

What do the screens show for `Cc1ccccc1NCC(=O)N/N=C/C(Br)=C/c1ccccc1`?
Cl transport mod: 0.16; Yeast lifespan up: -3; BB579 growth dn: -24; RAM network inh: 2; WT yeast gro inh: 9

Results for O=[N+]([O-])c1c(C(Cl)Cl)nn(-c2ccccc2)c1N1CCCC1 ?
Cl transport mod: -0.92; Yeast lifespan up: 45*; BB579 growth dn: -43; RAM network inh: 0; WT yeast gro inh: -4

What do the screens show for `Cn1cnc(S(=O)(=O)NCc2ccccc2)c1`?
Cl transport mod: 0.75; Yeast lifespan up: 6; BB579 growth dn: -36; RAM network inh: 4; WT yeast gro inh: -3

Results for CC(=O)N1N=C(N)SC1(C)C ?
Cl transport mod: 0.04; RAM network inh: 1; WT yeast gro inh: 5

What do the screens show for `COc1ccccc1Nc1ncc(C(=O)N2CCN(Cc3ccc(OC)c(OC)c3OC)CC2)c2ccccc12`?
Cl transport mod: 0.037; RAM network inh: 1; WT yeast gro inh: 14

What do the screens show for `CC(C)Nc1nc(NC(C)C)nc(SCCOC(=O)Nc2ccc(Cl)cc2Cl)n1`?
Cl transport mod: -0.67; Yeast lifespan up: -2; BB579 growth dn: -13; RAM network inh: 2; WT yeast gro inh: 66*

What do the screens show for `CCOC(=O)c1cnc(-n2nc(C)cc2C)nc1NC`?
Cl transport mod: 0.54; Yeast lifespan up: -23; BB579 growth dn: -10; RAM network inh: -1; WT yeast gro inh: -37

What do the screens show for `Cc1nc(NC(=O)c2ccccc2)sc1-c1csc(Nc2cccc(F)c2)n1`?
Cl transport mod: 0.85; Yeast lifespan up: -8; BB579 growth dn: -101; RAM network inh: 3; WT yeast gro inh: 80*

What do the screens show for `CCOC(=O)CSc1nc2ccccc2c(=O)n1CC`?
Cl transport mod: -0.86; Yeast lifespan up: -4; BB579 growth dn: -15; RAM network inh: 0; WT yeast gro inh: -7

Results for O=C(/C=C/c1ccc2c(c1)OCO2)NCCSCc1cccc(Cl)c1 ?
Cl transport mod: 0.13; Yeast lifespan up: -12; BB579 growth dn: -19; RAM network inh: 9.0*; WT yeast gro inh: 52

What do the screens show for `O=C(COc1ccc(Cl)cc1Cl)NCCSc1ccc(Cl)cc1`?
Yeast lifespan up: -25; BB579 growth dn: -39; RAM network inh: 9.0*; WT yeast gro inh: 27

Results for O=C(c1cccs1)N1N=C(c2ccccc2)CC1c1ccccc1 (configuration not stated) ?
Yeast lifespan up: -1; BB579 growth dn: -44; RAM network inh: 5; WT yeast gro inh: 67*

Results for Cc1nc2ccccc2n1/N=C/c1ccc([N+](=O)[O-])s1 ?
Cl transport mod: 0.64; Yeast lifespan up: -7; BB579 growth dn: -12; RAM network inh: 0; WT yeast gro inh: 80*

What do the screens show for `O=C(COc1ccccc1Cc1ccccc1)NCCCN1CCOCC1`?
Cl transport mod: -1.3

Results for C=C(C(=O)c1ccccc1)C(C)C(=C)C(=O)c1ccccc1 ?
Cl transport mod: 0.2; Yeast lifespan up: 46*; BB579 growth dn: -29; RAM network inh: 0; WT yeast gro inh: 51

Results for CNC(=O)c1sc(N2N=C3/C(=C/c4ccccc4)CCCC3C2c2ccccc2)nc1C (configuration not stated) ?
Yeast lifespan up: -15; BB579 growth dn: -46; RAM network inh: 9.9*; WT yeast gro inh: -1

What do the screens show for `Cn1c(=O)c2c(ncn2CC(=O)OCC(=O)Nc2ccccc2Cl)n(C)c1=O`?
Cl transport mod: -0.51; Yeast lifespan up: -1; BB579 growth dn: -34; RAM network inh: 1; WT yeast gro inh: -14

What do the screens show for `CC1(C)CC(=O)C/C(=N/NC(=O)c2ccc(-c3ccccc3)cc2)C1`?
Cl transport mod: -4.7*; RAM network inh: 2; WT yeast gro inh: -28

How did CCCCC(=O)NC(=S)Nc1nnn(CCC)n1 do in these assays?
Cl transport mod: -0.21; RAM network inh: -2; WT yeast gro inh: 23

What do the screens show for `CCn1c(SCC(N)=O)nc2sc3c(c2c1=O)CCCC3`?
Cl transport mod: 60*; Yeast lifespan up: -6; BB579 growth dn: -58; RAM network inh: 3; WT yeast gro inh: 17

What do the screens show for `Clc1ccc(OCCn2c(-c3ccco3)nc3ccccc32)cc1`?
Cl transport mod: -0.059; Yeast lifespan up: -7; BB579 growth dn: -52; RAM network inh: -2; WT yeast gro inh: 83*

How did O=C(O)COc1ccc(=O)n(-c2ccccc2)n1 do in these assays?
Yeast lifespan up: -6; BB579 growth dn: 3; RAM network inh: 0; WT yeast gro inh: -8

What do the screens show for `COC(=O)CN1C(C)=Nc2ccc(C)cc2C1c1ccccc1` (configuration not stated)?
Cl transport mod: 0.12; RAM network inh: 0; WT yeast gro inh: -8

Results for C=CCNC(=S)N1CCN(c2ncc(C(F)(F)F)cc2Cl)CC1 ?
Cl transport mod: -0.14

Results for CC1CCCC(=C\c2ccccc2)/C1=N/O (configuration not stated) ?
Cl transport mod: 0.27; Yeast lifespan up: 1; BB579 growth dn: 7; RAM network inh: 0; WT yeast gro inh: -22

What do the screens show for `Cc1cc(C2C(C#N)=C(N)Oc3n[nH]c(C)c32)c(C)s1` (configuration not stated)?
Cl transport mod: -1.7; Yeast lifespan up: 71*; BB579 growth dn: -2; RAM network inh: -1; WT yeast gro inh: -3
